The record followed here is ChEMBL document CHEMBL2311266, “Isolation and identification of β-hematin inhibitors from Flacourtia indica as promising antiplasmodial agents” (Eur J Med Chem, 2013).

One series concerns Plasmodium yoelii. Put plainly: Antimalarial activity against Plasmodium yoelii infected in Swiss mouse assessed as inhibition of beta-hematin formation in plasma after 16 hrs by spectrophotometric analysis. The series is classed as functional, organism-based. The essentials:
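P. yoelii-infected male Swiss mice (15-20 g; 1×10^5 infected RBCs); blood at 50% parasitemia taken in 2.0% citrate, plasma used. Mix: 100 mM sodium acetate pH 5.1, 50 µL plasma, 100 µM hemin, 1–50 µg compound per 1.0 mL; 37 °C 16 h shaking, triplicate. Pellet washed (Tris-SDS, water), dissolved in NaOH, A400; IC50 by non-linear regression.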

Series [1] in a line: Selectivity index, ratio of CC50 for african green monkey Vero cells to IC50 for Plasmodium falciparum 3D7. Type of series: functional. The essentials:
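SI = CC50 (Vero, MTT, 72 h) / IC50 against P. falciparum 3D7. […] Read-out SYBR Green I fluorescence (ex 485, em 530 nm), logistic regression, triplicate.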

Series [2] can be described thus: Cytotoxicity against african green monkey Vero cells after 72 hrs by MTT assay. Type of series: cell-based. To be noted: chlorocebus sabaeus. The essentials: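 Vero cells (1 × 10⁴) exposed to serial dilutions of test agents for 72 h; viability read by MTT. Three replicates; CC50 from non-linear regression of dose-response curves.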
For orientation: Tetrazolium dyes change colour on reduction, which living cells bring about.

Series [3] has as its system Plasmodium falciparum. Put plainly: Antiplasmodial activity against chloroquine-sensitive Plasmodium falciparum 3D7 after 72 hrs by SYBR green assay. Type of series: functional, organism-based. To be noted: 3D7, 72 h. The essentials: (§1)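 Compounds dissolved in DMSO (5 mg/mL or 10 mM stock), two-fold serial dilutions. Asynchronous culture (>80% rings) at 1.0% cell suspension, 0.8% parasitemia, 72 h at 37 °C under 5% CO₂/air. Lysis buffer with 2× SYBR Green I added, 1 h at 37 °C. Fluorescence read at 485/530 nm. IC50 by logistic regression of dose-response curves, three replicates, chloroquine reference.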

Series [4] deals with Plasmodium falciparum. Description: Antiplasmodial activity against chloroquine-resistant Plasmodium falciparum K1 after 72 hrs by SYBR green assay. The series is classed as functional, organism-based. To be noted: K1, 72 h. The essentials:
as §1

Series [5] is described as follows: Inhibition of H2O2-induced hemin degradation at 20 uM incubated for 10 mins prior to H2O2-induction measured after 30 mins by spectrophotometric analysis relative to control.

Each structure is given as a SMILES string.

With `O=C1C[C@@H](c2ccc(O)c(O)c2)c2c(O)cc3c(c2O1)C[C@H](O)[C@@H](c1ccc(O)c(O)c1)O3`, the results for the IC50 in the series on Plasmodium yoelii, in the series on Plasmodium falciparum [3] and with Plasmodium falciparum [4] were 10.1 µM, 1.1 µM and above 5 µM, respectively. In addition, the “Ratio CC50/IC50” value in series [1] turned out to be 181.8. Moreover, the CC50 – broadly, the concentration at which the toxic effect on the cells reaches its halfway point – at 72 h in series [2] turned out to be 200 µM. For the same compound, the inhibition – broadly, the relative decrease from the control value, in per cent – in series [5] was determined as 23%.

Take `O=C(OC[C@H]1O[C@@H](Oc2ccc(O)cc2CO)[C@H](O)[C@@H](O)[C@@H]1O)c1ccccc1` [POLIOTHYRSOSIDE]: the IC50 (usually the concentration that inhibits the measured activity by half) is above 50 µM with Plasmodium yoelii, 8.1 µM in the series on Plasmodium falciparum [3] and above 25 µM with Plasmodium falciparum [4]. Further, the “Ratio CC50/IC50” value in series [1] was 16.8. This compound also yielded a CC50 at 72 h in series [2] of 136 µM.

Turning to `CCN(CC)CCCC(C)Nc1ccnc2cc(Cl)ccc12` (stereo not given) [CHLOROQUINE], the IC50 in the series with Plasmodium yoelii amounted to 7.7 µM. In series [2], the CC50 at 72 h was 126 µM. The compound further registered an inhibition in series [5] of 53.5%.

For `O=c1cc2c3c(cc4c(c3o1)C[C@H](O)[C@@H](c1ccc(O)c(O)c1)O4)Oc1cc(O)c(O)cc1-2` [MURURIN A], the IC50 in the series with Plasmodium yoelii turned out to be 8.3 µM; with Plasmodium falciparum [3] it was 1.2 µM; in the series with Plasmodium falciparum [4] it was 1.3 µM. Further, the “Ratio CC50/IC50” value in series [1] is recorded as 48.7. This compound also gave a CC50 at 72 h in series [2] of 58.5 µM. The inhibition in series [5] is 37.5%.

`COc1cc(-c2cc(=O)c3c(O)cc(O[C@@H]4O[C@H](CO)[C@@H](O)[C@H](O)[C@H]4O)cc3o2)ccc1O`: the results for the IC50 with Plasmodium yoelii, in the series with Plasmodium falciparum [3] and in the series with Plasmodium falciparum [4] were above 50 µM, 4.4 µM and above 5 µM, respectively. In series [1], the “Ratio CC50/IC50” value came to 45.4. This compound came in with a CC50 at 72 h in series [2] of 200 µM.

`O=C(OC[C@H]1O[C@@H](Oc2ccc(O)cc2COC(=O)[C@@]2(O)[C@H](O)C=CC(=O)[C@@H]2O)[C@H](O)[C@@H](O)[C@@H]1O)c1ccccc1`: the IC50 in the series on Plasmodium yoelii was above 50 µM; in the series on Plasmodium falciparum [3] it was 3.6 µM; in the series on Plasmodium falciparum [4] it was above 5 µM. Further, in series [1], the “Ratio CC50/IC50” value is recorded as 32.9. In addition, the midpoint of cytotoxicity in series [2], the CC50 at 72 h, lay at 118 µM.

With `O=C(O[C@H]1[C@H](Oc2ccc(O)cc2COC(=O)[C@@]2(O)[C@H](O)C=CC(=O)[C@@H]2O)O[C@H](CO)[C@@H](O)[C@@H]1O)c1ccccc1`, the IC50 is above 50 µM with Plasmodium yoelii, 4.4 µM in the series on Plasmodium falciparum [3] and above 5 µM in the series on Plasmodium falciparum [4]. Besides, the “Ratio CC50/IC50” value in series [1] is on record as 17.6. The same compound yielded a CC50 at 72 h in series [2] of 77.3 µM.
